RanGTP-Imp inh: inhibitors of RanGTP-importin-beta interaction, primary screen, biochemical, FRET, CFP-Ran, YFP-importin-beta, homogeneous; inhibition, % (test concentration not listed); cell-free CFP-Ran/YFP-importin-beta FRET ratio; Ran GTPase (GTP-bound) - importin-beta complex; 1.1% of 300,000 active; AID 2216, 2009;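 active = more than half of the replicate wells show a fall in the fluorescence ratio signal beyond about 16%, limit read from the data, passing the limit was not always enough; inconclusive = exactly half of the replicate wells pass the set limit; inactive = fewer than half of replicates pass the limit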;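 also: 0% = DMSO wells and 100% = Ran loaded with GDP instead of GTP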
Hck Nef HTS: inhibitors of Nef-activated human Hck kinase, primary screen, biochemical, Z-Lyte FRET, 384-well, Hck-YEEI | AID 463187, 2010 | 0.68% of 220,000 active | inhibition, % at 20 µM | Recombinant Hck-YEEI plus Nef, Z-Lyte FRET kinase assay;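 active = Hck-Nef kinase inhibition above about 50%, limit read from the data; inactive = inhibition below that limit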;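 also: 0% = DMSO with Hck plus Nef and 100% = Hck alone without Nef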
Target sequence (P08631 whole entry, looked up): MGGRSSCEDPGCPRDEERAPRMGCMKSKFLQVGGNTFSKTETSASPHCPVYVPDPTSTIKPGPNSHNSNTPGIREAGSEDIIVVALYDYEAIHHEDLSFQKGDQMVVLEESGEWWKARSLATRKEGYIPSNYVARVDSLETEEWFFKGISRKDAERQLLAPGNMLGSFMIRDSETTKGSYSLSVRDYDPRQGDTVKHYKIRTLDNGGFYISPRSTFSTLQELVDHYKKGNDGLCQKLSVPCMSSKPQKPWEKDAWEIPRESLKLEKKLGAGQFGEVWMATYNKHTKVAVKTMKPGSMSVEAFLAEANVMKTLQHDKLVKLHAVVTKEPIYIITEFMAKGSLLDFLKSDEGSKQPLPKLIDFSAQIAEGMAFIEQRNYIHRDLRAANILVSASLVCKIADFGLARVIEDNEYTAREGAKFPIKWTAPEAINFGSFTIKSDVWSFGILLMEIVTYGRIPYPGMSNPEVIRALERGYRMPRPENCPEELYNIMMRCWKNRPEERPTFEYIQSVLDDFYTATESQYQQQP
Runt-SMMHC FRET: inhibitors of RUNX1 Runt–CBFb-SMMHC binding, primary screen, biochemical, FRET, Cerulean-Runt, Venus-CBFb-SMMHC, uHTS | Runt-related transcription factor 1 (Homo sapiens) + Core-binding factor subunit beta … | Cerulean-Runt/Venus-CBFb-SMMHC FRET ratio 530/480, 1 h | inhibition, % at 20 µM | 0.74% of 220,000 active | AID 1434, 2008;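 active = mean inhibition across duplicate retests at 20 µM reaching about 50%, limit read from the data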;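 also: 0% = DMSO wells and 100% = wells with excess untagged CBFb-SMMHC; inhibitors lower the FRET ratio by blocking Runt binding to CBFb-SMMHC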
Runt-CBFb FRET: inhibitors of RUNX1 Runt–CBFb binding, primary screen, biochemical, FRET, Cerulean-Runt, Venus-CBFb, uHTS; Runt-related transcription factor 1 (Homo sapiens) + Core-binding factor subunit beta …; Cerulean-Runt/Venus-CBFb FRET ratio 530/480, 1 h; inhibition, % at 20 µM; 0.46% of 220,000 active;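 active = inhibition over about 50% at 20 µM in the single-dose screen, limit read from the data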;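 also: 0% = DMSO wells and 100% = excess unlabeled CBFb competitor control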
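Doses: 20 µM compound in 1% DMSO | Material: Cerulean-labeled Runt domain protein | Amount: Each fluorescent fusion protein 100 nM | Schedule: Two 1 h room-temperature incubations shielded from light | Measured by: FRET fluorescence | Evaluation: Loss of energy transfer signal | Controls: Unlabeled CBFb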
* hit, by the source's call; u = inconclusive; x = not tested or not shown. An excerpt weighted towards active compounds, which were near 1.9% of everything screened.

SMILES | RanGTP-Imp inh | Hck Nef HTS | Runt-SMMHC FRET | Runt-CBFb FRET
O=C1c2ccccc2C(=O)N1Cc1nc2ccccc2c(=O)n1CCCn1ccnc1 | x | 0 | -2 | 0
Cn1c(N/N=C/c2c[nH]c3ccccc23)nc2ccccc21 | 5 | -1 | 2 | 5
CCN(CC)c1ccc2c(C)c(CN3CCOCC3)c(=O)oc2c1 | 1 | 102* | 41 | 11
COc1cc(C=C(c2nc3ccccc3s2)c2nc3ccccc3s2)cc(OC)c1O | 36* | -1 | 2 | 26
CCN1C(=O)c2cccc3c(S(=O)(=O)NCc4ccccn4)ccc1c23 | 23* | 0 | 57 | -20
O=C(NC(C(=O)N/N=C/c1cccnc1)c1n[nH]c(=O)c2ccccc12)c1ccccc1 (stereo unspecified) | -1 | 7 | -4 | 0
Cc1ccc2nc3c(cc2c1)c(NC(=O)c1cccnc1)nn3C | 29* | 11 | 25 | 15
Cc1ccc(C)c(-n2c3nc(=O)n(C)c(=O)c-3cc3ccccc32)c1 | 133* | 25 | 81* | 13
COc1ccc(-c2cc3c(=O)n(CC(=O)N4CCN(C)CC4)ncn3n2)cc1 | -1 | x | x | x
COc1ccccc1NC(=O)Nc1ccccc1N1CCOCC1 | 5 | 19 | 0 | -1
COc1cccc(C(=O)NCCS(=O)(=O)N2CCN(C(=O)c3ccco3)CC2)c1 | -1 | x | x | x
Cc1ccc2c(c1)c(-c1ccccc1)nc1nnnn12 | 0 | 23 | 0 | 0
CN1CCc2c(sc(NC(=O)c3ccc(S(=O)(=O)N4CCCC4)cc3)c2C(N)=O)C1 | 41* | x | x | x
O=C(Cc1cccs1)N=Nc1c(O)[nH]c2ccc(Br)cc12 | 6 | 22 | -3 | -3
O=C(CCS(=O)(=O)c1ccc(Cl)cc1)N1CCCc2ccccc21 | 3 | x | x | x
COCC(C)NC(=O)c1cc2c(ccc3ccccc32)oc1=O (stereo unspecified) | 29* | x | x | x
Cc1ncc([N+](=O)[O-])n1Cc1cccc(F)c1 | 25 | 25 | 0 | 0
O=C1Cc2ccccc2C(=O)N1Cc1cccc(Cl)c1 | -3 | x | x | x
N#Cc1c2c(c(NCCN3CCOCC3)n3c1nc1ccccc13)CCCC2 | 45* | 31 | 111* | 50*
Oc1c(C=Nc2cccnc2)sc2ccccc12 | 22* | 2 | 63* | 34
CCCC(=O)Nc1nn(C)c2nc3cc(C)ccc3cc12 | 6 | x | -1 | 0
COC(=O)[C@H](CCSC)NC(=O)Nc1cccc(Br)c1 | 0 | 7 | 0 | 0
COCCn1nnnc1SCC(=O)c1ccccc1 | 0 | -4 | -2 | 84*
CC(=S)/C=C1\Sc2ccccc2N1C | -1 | 1 | 37 | 48
CCc1c(-c2ccccc2)nc2nc(C)c(C)nn12 | 50* | 9 | -4 | 0
SMILES | RanGTP-Imp inh | Hck Nef HTS | Runt-SMMHC FRET | Runt-CBFb FRET
C=CCOC(=O)C(C#N)c1nc2ccccc2nc1N1CCN(Cc2ccccc2)CC1 (stereo unspecified) | x | -3 | 68* | 0
O=C(NCCO)c1ccc2[nH]c3c(c2c1)CCCC3 | 18* | 1 | 1 | 1
COc1ccc(NC(=O)c2ccc(COc3ccccc3OC)o2)cc1OC | 13* | 1 | -5 | -1
CCOC(=O)c1c(NC(=O)CSc2nnc(C)s2)sc2c1CCN(C)C2 | 27* | 6 | 135* | 79*
CCCn1nc(NC(=O)c2ccco2)c2cc3ccc(C)cc3nc21 | 57* | x | 48 | 24
CCN(CC)c1ccc(/C=N/NC(=O)c2ccoc2C)cc1 | -2 | 61* | 21 | 8
CCOc1c(C)cnc2c1c(=O)n(Cc1ccccc1F)c(=O)n2C | -1 | x | x | x
O=c1oc2cc(O)ccc2cc1-c1nc2c(s1)CCc1ccccc1-2 | x | -10 | 83* | 4
Cc1ccc(C(=O)Oc2cccnc2)cc1[N+](=O)[O-] | 1 | 5 | 2 | 102*
CN1CCc2c(sc3nc(SCC(=O)NCc4ccco4)n(-c4ccccc4)c(=O)c23)C1 | 25* | x | x | x
CCS(=O)(=O)C1=NN2C(=N)/C(=C\c3ccc(SCc4ccco4)o3)C(=O)N=C2S1 | u | 64* | 8 | 26
Cc1cc(C)c(NC(=O)CNC(=O)COC(=O)/C=C/c2cccs2)c(C)c1 | -2 | x | x | x
CC1=NNC(=O)C1C(c1ccccc1)C1C(=O)NN=C1C (stereo unspecified) | u | -2 | -8 | 0
Cc1ccc2[nH]c(C(=O)N3CCN(c4cccc(Cl)c4)CC3)cc2c1 | -3 | x | x | x
CC(C)Cn1c(=S)[nH]c2cc(Cl)ccc21 | 1 | -5 | 5 | 6
CCN(C(=O)CN1CCOCC1)c1c(N)n(Cc2ccccc2)c(=O)[nH]c1=O | 3 | 17 | 1 | 0
FC(F)(F)c1cccc(-c2nc3nc(Cl)c(Cl)nc3[nH]2)c1 | 43* | 16 | 43 | 21
CCOCCCNC(=S)NCCNc1nc2ccc(C)cc2cc1C#N | 31* | 9 | 111* | 81*
Cc1ccc(C)c(NC(=O)c2cc3ccccn3n2)c1 | -2 | 11 | 2 | 0
CCC(Oc1ccccc1)C(=O)Nc1ccc(C)c(S(=O)(=O)N2CCOCC2)c1 (stereo unspecified) | -3 | x | x | x
CCOc1nc(Nc2ccc(OC)cc2OC)nc(OCC)n1 | 5 | x | x | x
CN1C(=O)N(C)C2(c3ccccc3)Nn3c(s/c(=C/c4ccccc4F)c3=O)=NC12c1ccccc1 (stereo unspecified) | -2 | 0 | -7 | 10
CCc1ccc2c(c1)C1(SC(NC(C)=O)=NN1C(C)=O)C(=O)N2CC (stereo unspecified) | 6 | 15 | 0 | 0
Cc1c(CCC(=O)O)c(=O)oc2cc(O)ccc12 | 3 | 9 | 75* | 33
C=CCN(C(=O)c1csnn1)C(C(=O)NC1CCCC1)c1c(F)cccc1Cl (stereo unspecified) | 5 | x | x | x
CC1(C)CC(NNCCC#N)=CC(=[N+]2CCCC2)C1 | 19* | -7 | 2 | 3
CCOc1ccc(C2C=C(c3ccccc3)Nc3ncnn32)cc1 (stereo unspecified) | -40 | -4 | -37 | -107
N#Cc1c(=O)c2nc(NCc3ccccc3)ncc2n2ccccc12 | 38* | 3 | 57 | -14

Compound activity deposited in PubChem BioAssay by several laboratories.
